Screens from PubChem BioAssay.
Only a selection was taken, and hits are over-represented in it overall.
IDH1 R132H inh – inhibitors of human IDH1 R132H; AID 624101; IDH1 R132H reductase, diaphorase/resazurin fluorescence, 60 min; O75874; actives 0.18% (n = 70,000); inhibition, % at 10 µM; in the data active = inhibition above about 34%; inconclusive = no clear call, values can overlap the other calls; inactive = below about 11%
Target sequence (O75874 whole entry R132H): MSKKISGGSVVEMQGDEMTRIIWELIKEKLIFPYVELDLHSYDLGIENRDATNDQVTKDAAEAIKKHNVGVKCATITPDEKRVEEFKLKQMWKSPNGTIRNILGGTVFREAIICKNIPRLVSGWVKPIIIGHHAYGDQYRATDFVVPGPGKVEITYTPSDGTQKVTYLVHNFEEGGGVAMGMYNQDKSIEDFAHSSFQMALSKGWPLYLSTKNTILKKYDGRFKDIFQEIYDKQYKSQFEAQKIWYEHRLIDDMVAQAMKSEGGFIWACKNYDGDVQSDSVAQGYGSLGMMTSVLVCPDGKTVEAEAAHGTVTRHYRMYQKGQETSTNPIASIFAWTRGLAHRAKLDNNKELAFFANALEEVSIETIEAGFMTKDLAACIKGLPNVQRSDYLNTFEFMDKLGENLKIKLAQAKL
T cruzi growth-1 – inhibitors of T. cruzi proliferation. T. cruzi beta-gal in NIH3T3, GalScreen luminescence, 90 h. AID 624255. inhibition, % at 8.34 µM. actives 5.9% (n = 77,000);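 active = mean inhibition above about 93%, with at least 55% of replicates each passing it, limit read from the data, passing the limit was not always enough; inconclusive = only one of those two conditions holds; inactive = neither condition holds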
GASC1 inh – KDM4C (human) demethylase inhibition | inhibition, % at 12.5 µM | AID 720574 | actives 0.15% (n = 96,000) | GST-KDM4C 2-372, H3K9me3 peptide, LANCE TR-FRET | Q9H3R0;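 active = mean replicate inhibition above about 25%, with at least 55% of replicates also reaching it, limit read from the data, passing the limit was not always enough; inconclusive = only one of those two conditions met; inactive = neither condition met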
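reagent = H3K9me3 peptide substrate, Fe(II), 2-oxoglutarate | system = GST-tagged GASC-1 (JMJD2C) catalytic fragment, aa 2-372 | amount = enzyme final amount 10 nM | read-out = Fall in 671/618 emission ratio as inhibition | medium = HEPES buffer, pH 7.5, plus ascorbate | schedule = 30 min reaction, 60 min detection, RT | measured by = LANCE TR-FRET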
T cruzi growth-2 – blocks T. cruzi growth in NIH3T3 host cells. inhibition, % at 8.35 µM. actives 72% (n = 5,600). shares compounds with T cruzi growth-1. T. cruzi beta-gal in NIH3T3, GalScreen luminescence, 90 h;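 active = mean replicate inhibition above about 95% and at least 55% of replicates individually reaching it, limit read from the data; inconclusive = only one of the two criteria is met; inactive = neither criterion is met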
T cruzi growth-3 – Trypanosoma cruzi proliferation inhibition. shares compounds with T cruzi growth-1. T. cruzi beta-gal in NIH3T3, GalScreen luminescence, 90 h. inhibition, % at 2.09 µM. actives 21% (n = 5,600);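 active = mean inhibition above about 95%, with at least 55% of replicates also reaching it, limit read from the data; inconclusive = meets just one of the two conditions; inactive = meets neither condition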
NIH3T3 tox – NIH/3T3 (mouse) viability loss | shares compounds with T cruzi growth-1 | NIH/3T3 viability, CellTiter-Glo ATP luminescence, 90 h | cytotoxicity (signal decrease), % at 8.35 µM | actives 14% (n = 5,600) | AID 651742;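 active = mean signal decrease across replicates above about 35% based on untreated-well scatter, with enough replicates individually passing, limit read from the data; inconclusive = no rule stated though some were filed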
NIH3T3 tox 2 – cytotoxicity in mouse NIH/3T3 fibroblasts; shares compounds with T cruzi growth-1; actives 56% (n = 5,600); NIH/3T3 viability, CellTiter-Glo ATP luminescence, 90 h; inhibition, % at 24.9 µM;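 active = mean loss of cell viability signal at or above a set limit, and enough replicates individually reaching it; inconclusive = meets only the mean limit or only the replicate share; inactive = meets neither condition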
A number is an active result.

C[C@H]1CN([C@@H](C)CO)C(=O)c2cc(NS(=O)(=O)c3ccc(Cl)cc3)ccc2O[C@H]1CN(C)Cc1ccc(-c2ccccc2)cc1 was read as IDH1 R132H inh inactive, T cruzi growth-1 inactive and GASC1 inh inactive.
Screening Cc1ccc(S(=O)(=O)Nc2ccc3c(c2)C(=O)N([C@H](C)CO)C[C@H](C)[C@@H](CN(C)Cc2ccc(Cl)c(Cl)c2)O3)cc1 returned T cruzi growth-1 inactive and GASC1 inh inactive.
C=C(C)[C@@H]1CC=C(/C=N/NC(=O)CCCCCCC(=O)O)CC1 was read as IDH1 R132H inh inactive.
Screening OC[C@@H]1[C@H](c2ccc(/C=C/c3ccccc3)cc2)[C@H]2CN(Cc3cncnc3)CCCCN12 returned T cruzi growth-1 inactive and GASC1 inh inactive.
O=C(CSc1n[nH]c(-c2ccccc2)n1)Nc1ccc(Br)cc1 was read as IDH1 R132H inh inactive.
`COc1ccc(C#Cc2ccc([C@H]3[C@@H](CO)N4CCCCN(C(=O)Nc5ccc(F)cc5)C[C@H]34)cc2)cc1` gave T cruzi growth-1 inactive and GASC1 inh inactive.
For CC(C)=CCC[C@@H](C)C/C=N/NC(=O)CCCCCCC(=O)O the results were IDH1 R132H inh inactive.
CCC(Sc1nnnn1-c1ccccc1)C(=O)Nc1ccc([N+](=O)[O-])cc1 (stereo unspecified) was read as IDH1 R132H inh inactive.
For O=C(CSc1nnc(-c2ccco2)o1)c1ccc(Oc2ccccc2)cc1 the results were IDH1 R132H inh inactive.
`COc1ccc(S(=O)(=O)N(C)CC(=O)Nc2cccc(SC)c2)cc1Cl` gave IDH1 R132H inh inactive.
For O=C(C[C@@H]1C[C@@H]2c3cc(NC(=O)NC4CCCCC4)ccc3O[C@@H]2[C@H](CO)O1)NC1CCCCC1 the results were GASC1 inh inactive.
C[C@@H]1CN([C@@H](C)CO)C(=O)c2cccc(NC(=O)Nc3ccc(C(F)(F)F)cc3)c2O[C@@H]1CN(C)Cc1ccc2c(c1)OCO2 was read as IDH1 R132H inh inactive, T cruzi growth-1 inconclusive, GASC1 inh inactive, T cruzi growth-2 105, T cruzi growth-3 inactive, NIH3T3 tox inactive and NIH3T3 tox 2 104.
For C[C@@H]1CN([C@@H](C)CO)C(=O)c2cccc(NC(=O)c3cnccn3)c2O[C@@H]1CN(C)Cc1ccc2c(c1)OCO2 the results were T cruzi growth-1 97, GASC1 inh inactive, T cruzi growth-2 inactive, T cruzi growth-3 inactive, NIH3T3 tox inactive and NIH3T3 tox 2 50.
C[C@@H]1CN([C@H](C)CO)S(=O)(=O)c2ccc(C3=CCCCC3)cc2O[C@@H]1CN(C)C(=O)C1CCCCC1 was read as T cruzi growth-1 127, GASC1 inh inactive, T cruzi growth-2 96, T cruzi growth-3 inactive, NIH3T3 tox inactive and NIH3T3 tox 2 102.
CC(C)(C)c1cc(CNCCS(=O)(=O)O)c(O)c(C(C)(C)C)c1 was read as IDH1 R132H inh inactive.
Cc1cccc(S(=O)(=O)N(C)C[C@@H]2OCc3ccccc3-c3c(n(C)c4ccccc34)C(=O)N([C@@H](C)CO)C[C@H]2C)c1 was read as T cruzi growth-1 inactive and GASC1 inh inactive.
`C[C@@H]1CCCCO[C@@H](CN(C)Cc2ccc(C(=O)Nc3ccccc3N)cc2)[C@@H](C)CN([C@H](C)CO)C(=O)c2cc(NC(=O)Nc3ccc4c(c3)OCO4)ccc2O1` gave IDH1 R132H inh inactive, T cruzi growth-1 inactive and GASC1 inh inactive.
`C[C@@H]1CN([C@H](C)CO)C(=O)c2cccc(NC(=O)Nc3ccc(C(F)(F)F)cc3)c2O[C@@H]1CN(C)Cc1ccc2c(c1)OCO2` gave IDH1 R132H inh inactive, T cruzi growth-1 inactive and GASC1 inh inactive.
Screening O=C(C1CCC1)N1CCCCN2[C@H](CO)[C@H](c3ccc(C#CC4(O)CCCC4)cc3)[C@H]2C1 returned T cruzi growth-1 101, GASC1 inh inactive, T cruzi growth-2 inconclusive, T cruzi growth-3 inactive, NIH3T3 tox inactive and NIH3T3 tox 2 inactive.
`CCc1cccc(OCC(=O)Nc2cc([N+](=O)[O-])ccc2O)c1` gave IDH1 R132H inh inactive.
For C[C@H](CO)N1C[C@H](C)[C@@H](CN(C)Cc2ccc(Cl)c(Cl)c2)OCCCC[C@H](C)Oc2ccc(NC(=O)CCC(F)(F)F)cc2C1=O the results were IDH1 R132H inh inactive and T cruzi growth-1 inactive.
For CCC(=O)Nc1ccc2c(c1)C(=O)N(C)[C@H]1CC[C@H](CC(=O)Nc3ccccc3OC)O[C@@H]1CO2 the results were T cruzi growth-1 inactive and GASC1 inh inactive.
O=C(COc1ccccc1)Nc1ccc2oc(-c3ccccc3)nc2c1 was read as IDH1 R132H inh inactive.
Screening Cc1ccc(S(=O)(=O)N(C)C[C@@H]2Oc3cc(C#CC4CCCC4)ccc3S(=O)(=O)N([C@H](C)CO)C[C@H]2C)cc1 returned IDH1 R132H inh inactive, T cruzi growth-1 127.7, GASC1 inh inactive, T cruzi growth-2 103.3, T cruzi growth-3 inconclusive, NIH3T3 tox 73.9 and NIH3T3 tox 2 66.4.
`CC(C)NC(=O)Nc1ccc2c(c1)C(=O)N([C@@H](C)CO)C[C@@H](C)[C@@H](CN(C)C(=O)NC1CCCCC1)OCCCC[C@H](C)O2` gave IDH1 R132H inh inactive, T cruzi growth-1 inactive and GASC1 inh inactive.
For CS(=O)(=O)N(CC(=O)Nc1cccc(C(F)(F)F)c1)c1ccc(Br)cc1 the results were IDH1 R132H inh inactive.
Screening O=C(C[C@@H]1CC[C@H]2[C@@H](COC[C@@H](O)CN2S(=O)(=O)c2ccc(Cl)cc2)O1)NCc1ccc(Cl)c(Cl)c1 returned T cruzi growth-1 inactive and GASC1 inh inactive.
`O=C(c1ccc(F)cc1)N1CCCCN2[C@H](CO)[C@H](c3ccc(-c4ccccc4)cc3)[C@H]2C1` gave T cruzi growth-1 inactive and GASC1 inh inactive.
Screening C[C@H](CO)N1C[C@H](C)[C@@H](CN(C)C(=O)Cc2ccncc2)Oc2cc(C#CC3CCCCC3)ccc2S1(=O)=O returned T cruzi growth-1 inactive and GASC1 inh inactive.
For C[C@H]1CN([C@@H](C)CO)S(=O)(=O)c2ccc(C3=CCCC3)cc2O[C@H]1CN(C)Cc1ccccc1 the results were IDH1 R132H inh inactive, T cruzi growth-1 97, GASC1 inh inactive, T cruzi growth-2 96, T cruzi growth-3 inactive, NIH3T3 tox inconclusive and NIH3T3 tox 2 107.
Screening C[C@H]1CN([C@@H](C)CO)S(=O)(=O)c2ccc(C#CCC3CCCC3)cc2O[C@H]1CN(C)C returned IDH1 R132H inh inactive and T cruzi growth-1 inactive.
